{
  "source": "ChEMBL document CHEMBL1148946",
  "about": "“Farinosones A-C, neurotrophic alkaloidal metabolites from the entomogenous deuteromycete Paecilomyces farinosus” (J Nat Prod, 2004)",
  "key": {"PC-12 [1]": {"system": "PC-12", "assay": "Cytotoxicity against rat PC12 cells at 0.1 to 50 uM after 4 hrs", "type": "cell-based", "conditions": "pc-12, 2 days, in the assay text read “after 2 days” for “after 4 hrs”", "how_it_was_run": "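MTT viability in PC-12 cells (DSMZ) in DMEM with 10% HS, 5% FBS and pen/strep; 5 × 10^4 cells/mL seeded, 1 h at 37 °C, then MeOH or DMSO stocks diluted in DMEM to 50, 20, 10, 1, 0.1 µM. Cells exposed 2 days at 37 °C, 5% CO2. MTT added for 4 h, SDS lysis overnight, OD 544 nm. Quadruplicate, mean ± SD; 0.2% MeOH/1% DMSO taken as 100% viability.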"}, "PC-12 [2]": {"system": "PC-12", "assay": "Induction of neuritogenic activity in rat PC12 cells assessed as cells with length of one cell diameter at 50 uM after 48 hrs by phase contrast microscope", "type": "functional", "how_it_was_run": "(§1)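 PC-12 cells (DSMZ) were primed 5 days in DMEM with 1% HS, 0.5% FBS and 50 ng/mL NGF, then put back in full-serum DMEM. Cells were dispersed through a 21-gauge needle, seeded at 1 × 10^5 cells/mL on collagen-coated wells and allowed 4 h. Compound at final 20 or 50 µM (0.2% MeOH or DMSO) for 48 h; NGF 50 ng/mL control. Phase-contrast scoring of 300 cells in three areas of two wells.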"}, "PC-12 [3]": {"system": "PC-12", "assay": "Induction of neuritogenic activity in rat PC12 cells assessed as cells with longer than one cell diameter at 50 uM after 48 hrs by phase contrast microscope", "type": "functional", "how_it_was_run": "as §1"}, "PC-12 [4]": {"system": "PC-12", "assay": "Induction of neuritogenic activity in rat PC12 cells assessed as round cells without differention at 50 uM after 48 hrs by phase contrast microscope", "type": "functional", "how_it_was_run": "as §1"}, "PC-12 [5]": {"system": "PC-12", "assay": "Induction of neuritogenic activity in rat PC12 cells assessed as cells with length of one cell diameter at 20 uM after 48 hrs by phase contrast microscope", "type": "functional", "how_it_was_run": "as §1"}, "PC-12 [6]": {"system": "PC-12", "assay": "Induction of neuritogenic activity in rat PC12 cells assessed as round cells without differention at 20 uM after 48 hrs by phase contrast microscope", "type": "functional", "how_it_was_run": "as §1"}, "PC-12 [7]": {"system": "PC-12", "assay": "Induction of neuritogenic activity in rat PC12 cells assessed as cells with flattened appearance at 50 uM after 48 hrs by phase contrast microscope", "type": "functional", "how_it_was_run": "as §1"}, "PC-12 [8]": {"system": "PC-12", "assay": "Induction of neuritogenic activity in rat PC12 cells assessed as cells with flattened appearance at 20 uM after 48 hrs by phase contrast microscope", "type": "functional", "how_it_was_run": "as §1"}},
  "data": [
    {"molecule": "CCC(C)/C=C(C)/C=C/C=C/C=C/C(=O)c1c(O)c(-c2ccc(O)cc2)c[nH]c1=O", "note": "(stereo not drawn) [FARINOSONE A]", "values": [
      {"measurement": "Activity", "setting": "PC-12 [1]", "value": "Non-toxic"},
      {"measurement": "Activity", "setting": "PC-12 [2]", "value": 60, "unit": "%"},
      {"measurement": "Activity", "setting": "PC-12 [3]", "value": 10, "unit": "%"},
      {"measurement": "Activity", "setting": "PC-12 [4]", "value": 30, "unit": "%"},
      {"measurement": "Activity", "setting": "PC-12 [5]", "value": 40, "unit": "%"},
      {"measurement": "Activity", "setting": "PC-12 [6]", "value": 60, "unit": "%"}
    ]},
    {"molecule": "CCC(C)/C=C(C)/C=C/C=C/C=C/C(=O)c1c(O)c(-c2ccc(O)cc2)cn(O)c1=O", "note": "(stereo not drawn) [FARINOSONE B]", "values": [
      {"measurement": "Activity", "setting": "PC-12 [1]", "value": "Non-toxic"}
    ]},
    {"molecule": "CC(/C=C/C(=O)NC(CO)Cc1ccc(O)cc1)=C\\C(C)CC(=O)O", "note": "(stereo not drawn) [FARINOSONE C]", "values": [
      {"measurement": "Activity", "setting": "PC-12 [1]", "value": "Non-toxic"},
      {"measurement": "Activity", "setting": "PC-12 [2]", "value": 13, "unit": "%"},
      {"measurement": "Activity", "setting": "PC-12 [7]", "value": 60, "unit": "%"},
      {"measurement": "Activity", "setting": "PC-12 [4]", "value": 27, "unit": "%"},
      {"measurement": "Activity", "setting": "PC-12 [6]", "value": 47, "unit": "%"},
      {"measurement": "Activity", "setting": "PC-12 [8]", "value": 53, "unit": "%"}
    ]}
  ]
}
